{"source": "ChEMBL document CHEMBL6071149", "about": "“Synthesis and photo-induced anticancer activity of new 2-phenylethenyl-1H-benzo[e]indole dyes” (Eur J Med Chem, 2024)", "key": {"[1]": {"test": "(§1) Selectivity ratio of EC50 for human G361 cells under dark condition measured after 24 hrs by MTT assay to EC50 for human G361 cells pretreated for 4 hrs followed by light irradiation of 10 J/cm2 at 414 nm measured after 20 hrs by MTT assay", "assay_type": "functional", "outline": "(§2)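 Ratio of dark EC50 to EC50 after 414 nm irradiation (10 J/cm²). MTT read-out; compound exposure 4 h before irradiation. Each dark value is paired with the matching post-irradiation incubation (20 h or 68 h).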"}, "ARN-8 cell [2]": {"tested_on": "ARN-8 cell", "test": "Upregulation of Mcl-1 level in human ARN-8 cells-derived from human A375 cells upto 4 uM pretreated for 4 hrs followed by light irradiation of 10 J/cm2 at 414 nm measured after 20 hrs by Western blot analysis", "assay_type": "functional, cell-based", "conditions": "time 24.0 hrs", "outline": "(§3)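 Compound exposure 4 h, then 414 nm irradiation, then 20 h further incubation. Lysates made in RIPA buffer, separated by SDS-PAGE and blotted to nitrocellulose. Primary antibodies in TBS with 4 % BSA and 0.1 % Tween 20, incubated overnight. Peroxidase secondary antibody with chemiluminescent detection. GAPDH served as loading control.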"}, "ARN-8 cell [3]": {"tested_on": "ARN-8 cell", "test": "Induction of oxidative stress in human ARN-8 cells-derived from human A375 cells assessed as increase in HO-1 level upto 4 uM under dark condition by immunoblot analysis", "assay_type": "functional, cell-based"}, "ARN-8 cell [4]": {"tested_on": "ARN-8 cell", "test": "Induction of cell cycle arrest in human ARN-8 cells-derived from human A375 cells assessed as cell accumulation at G2/M phase at 0.5 to 1 uM pretreated for 4 hrs followed by light irradiation of upto 10 J/cm2 at 414 nm measured after 20 hrs by flow cytometry", "assay_type": "functional, cell-based", "conditions": "dose 0.5-1 µM, time 24.0 hrs", "outline": "(§4)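 Compound exposure 4 h (0.5 or 1 µM), then irradiation at increasing blue-light doses, then 20 h further incubation. Cells stained with propidium iodide; DNA content measured by flow cytometry with a 488 nm laser. Cell-cycle and subG1 distributions analysed.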"}, "[5]": {"test": "(§5) Selectivity ratio of EC50 for human BJ cells under dark condition measured after 72 hrs by MTT assay to EC50 for human G361 cells pretreated for 4 hrs followed by light irradiation of 10 J/cm2 at 414 nm measured after 68 hrs by MTT assay", "assay_type": "functional", "outline": "as §2"}, "[6]": {"test": "as §1, with “ARN-8 cells-derived from human A375” for “G361”", "assay_type": "functional, ARN-8 cell", "outline": "as §2"}, "G-361 [7]": {"tested_on": "G-361", "test": "Cytotoxicity against human G361 cells under dark condition measured after 24 hrs by MTT assay", "assay_type": "functional, cell-based", "conditions": "G-361, 24 h", "outline": "(§6)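 Cells grown in phenol red-free DMEM with 10 % FBS, penicillin/streptomycin, 37 °C, 5 % CO₂. Compound added 24 h after plating and incubated 4 h. Irradiated cells received 414 nm LED light at 20 mW/cm², 10 J/cm², then were incubated 20 h or 68 h more. Dark plates were run in parallel without irradiation. MTT was added for 4 h, formazan dissolved in 10 % SDS, absorbance read at 570 nm. EC50 ± SD.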"}, "[8]": {"test": "Cytotoxicity against ARN-8 cells-derived from human A375 cells pretreated for 4 hrs followed by light irradiation of 10 J/cm2 at 414 nm measured after 20 hrs by MTT assay", "assay_type": "functional, cell-based", "conditions": "ARN-8 cell, light or radiation study", "outline": "as §6"}, "ARN-8 cell [9]": {"tested_on": "ARN-8 cell", "test": "Induction of apoptosis in human ARN-8 cells-derived from human A375 cells assessed as increase in cleaved PARP-1 level upto 4 uM pretreated for 4 hrs followed by light irradiation of 10 J/cm2 at 414 nm measured after 20 hrs by Western blot analysis", "assay_type": "functional, cell-based", "conditions": "time 24.0 hrs", "outline": "as §3"}, "G-361 [10]": {"tested_on": "G-361", "test": "Induction of ROS production in human G361 cells upto 4 uM treated for 4 hrs under dark condition by CM-H2DCFA probe based analysis", "assay_type": "functional, cell-based", "outline": "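Cells loaded next day with 5 µM CM-H₂DCFDA for 30 min, then placed in prewarmed PBS with 5 mM glucose. Compound exposure 4 h, followed by 414 nm irradiation at 5 or 10 J/cm²; dark samples run in parallel. Fluorescence read immediately at 492/530 nm. NAC (5 mM) pretreatment for 10 min gave negative controls. RFU normalised to untreated dark control.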"}, "G-361 [11]": {"tested_on": "G-361", "test": "Induction of oxidative stress in human G361 cells assessed as increase in HO-1 level upto 4 uM under dark condition by immunoblot analysis", "assay_type": "functional, cell-based"}, "G-361 [12]": {"tested_on": "G-361", "test": "Cytotoxicity against human G361 cells pretreated for 4 hrs followed by light irradiation of 10 J/cm2 at 414 nm measured after 20 hrs by MTT assay", "assay_type": "functional, cell-based", "conditions": "G-361, light or radiation study", "outline": "as §6"}, "ARN-8 cell [13]": {"tested_on": "ARN-8 cell", "test": "Downregulation of p53 level in human ARN-8 cells-derived from human A375 cells transfected with p53-responsive beta-galactosidase at higher concentration pretreated for 4 hrs followed by light irradiation of 10 J/cm2 at 414 nm measured after 20 hrs by fluorescence based assay", "assay_type": "functional", "conditions": "time 24.0 hrs", "outline": "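ARN8 cells stably carrying the p53-responsive pRGΔfoslacZ reporter. Increasing compound concentrations for 4 h, then 414 nm irradiation at 2.5, 5, 7.5 or 10 J/cm², then 20 h further incubation. Cells lysed in 0.3 % Triton X-100. After 10 min, 4-methylumbelliferyl β-D-galactopyranoside added at a final 80 µM for 1 h. Fluorescence read at […].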"}, "G-361 [14]": {"tested_on": "G-361", "test": "Cytotoxicity against human G361 cells under dark condition measured after 72 hrs by MTT assay", "assay_type": "functional, cell-based", "conditions": "G-361, 72 h", "outline": "as §6"}, "G-361 [15]": {"tested_on": "G-361", "test": "Induction of cell cycle arrest in human G361 cells assessed as increase in cell population at sub-G1 phase at 0.5 to 1 uM pretreated for 4 hrs followed by light irradiation of upto 10 J/cm2 at 414 nm measured after 20 hrs by flow cytometry", "assay_type": "functional, cell-based", "conditions": "dose 0.5-1 µM, time 24.0 hrs", "outline": "as §4"}, "ARN-8 cell [16]": {"tested_on": "ARN-8 cell", "test": "Induction of DNA damage in human ARN-8 cells-derived from human A375 cells assessed as increase in H2AX phosphorylation at Ser139 at 0.5 to 1 uM pretreated for 4 hrs followed by light irradiation of upto 10 J/cm2 at 414 nm measured after 20 hrs by Western blot analysis", "assay_type": "functional, cell-based", "conditions": "dose 0.5-1 µM, time 24.0 hrs", "outline": "as §3"}, "ARN-8 cell [17]": {"tested_on": "ARN-8 cell", "test": "Induction of ROS production in human ARN-8 cells-derived from human A375 cells assessed as increase in singlet oxygen level upto 4 uM pretreated for 4 hrs followed by replacement of medium containing probe without compound for 30 mins and subsequent light irradiation of 5 to 10 J/cm2 measured immediately by DHR-123 probe based analysis", "assay_type": "functional", "outline": "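Compound exposure 4 h, then medium replaced with PBS containing 5 µM DHR123 probe for 30 min. Probe removed, cells in PBS irradiated at 5 or 10 J/cm², dark samples in parallel. Fluorescence read immediately at 490/525 nm.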"}, "[18]": {"test": "Cytotoxicity against ARN-8 cells-derived from human A375 cells pretreated for 4 hrs followed by light irradiation of 10 J/cm2 at 414 nm measured after 68 hrs by MTT assay", "assay_type": "functional, cell-based", "conditions": "ARN-8 cell, light or radiation study", "outline": "as §6"}, "[19]": {"test": "Induction of singlet oxygen generation in aqueous solution at 5 uM at light irradiation of 10 J/cm2", "assay_type": "functional", "outline": "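Water solutions of compound mixed with SOSG, DHR123 or HPF probe, each at a final 5 µM, without cells or medium. Irradiated with blue light at 10 J/cm² and fluorescence read immediately at 490/525 nm.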"}, "[20]": {"test": "as §5, with “ARN-8 cells-derived from human A375” for “BJ”, “ARN-8 cells-derived from human A375” for “G361”", "assay_type": "functional, ARN-8 cell", "outline": "as §2"}}, "note": "Activity calls are given as the source filed them. No cut-off for these calls is given here.", "data": [{"molecule": "COc1ccc(/C=C/C2=Nc3ccc4ccccc4c3C2(C)C)cc1[N+](=O)[O-]", "values": [{"measurement": "Ratio EC50", "setting": "[1]", "result": ">=15"}, {"measurement": "Activity", "setting": "ARN-8 cell [2]", "result": "Active"}, {"measurement": "Activity", "setting": "ARN-8 cell [3]", "result": "Active"}, {"measurement": "Activity", "setting": "ARN-8 cell [4]", "result": "Active"}, {"measurement": "Ratio EC50", "setting": "[5]", "result": ">40"}, {"measurement": "Ratio EC50", "setting": "[6]", "result": ">=15"}, {"measurement": "EC50", "setting": "G-361 [7]", "result": 9000, "unit": "nM"}, {"measurement": "EC50", "setting": "[8]", "result": 500, "unit": "nM"}, {"measurement": "Activity", "setting": "ARN-8 cell [9]", "result": "Active"}, {"measurement": "Activity", "setting": "G-361 [10]", "result": "inactive"}, {"measurement": "Activity", "setting": "G-361 [11]", "result": "Active"}, {"measurement": "EC50", "setting": "G-361 [12]", "result": 600, "unit": "nM"}, {"measurement": "Activity", "setting": "ARN-8 cell [13]", "result": "Active"}, {"measurement": "EC50", "setting": "G-361 [14]", "result": 5600, "unit": "nM"}, {"measurement": "Activity", "setting": "G-361 [15]", "result": "Active"}, {"measurement": "Activity", "setting": "ARN-8 cell [16]", "result": "Active"}, {"measurement": "Activity", "setting": "ARN-8 cell [17]", "result": "inactive"}, {"measurement": "EC50", "setting": "[18]", "result": 200, "unit": "nM"}, {"measurement": "Activity", "setting": "[19]", "result": "inactive"}, {"measurement": "Ratio EC50", "setting": "[20]", "result": ">28"}]}]}
